The values below come from ChEMBL document CHEMBL1121802, “Imine analogues of tricyclic antidepressants” (1981).

A value given as a limit tells only on which side of the number the result lay.

Common to all, as to format: functional
In experiment [1] the test system is Mus musculus. The experiment is described as follows: The effect on electroshock protection in mice following oral administration. An outline of the steps: (§1)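 Observed at 0.5, 2, 5 and 24 h for ataxia (abnormal gait/imprecise movement), pupil diameter (dissecting microscope, 20×, micrometer), excitement (spontaneous running/jumping) and electroshock protection (corneal electrodes at 2 and 5 h). ED50 by Thompson method.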

For experiment [2], the system named is Mus musculus. Nature of the experiment: The effect on 24-hour mortality in mice following oral administration.
Experiment [3] relates to Mus musculus. The experiment is described as follows: Effect on pupil dilation was measured in mice upon oral administration. An outline of the steps: as §1
Experiment [4] deals with Mus musculus. Nature of the experiment: The effect on ataxia in mice following oral administration. The gist of the method:
as §1

Experiment [5] deals with Mus musculus. Nature of the experiment: The effect on excitement was measured in mice following oral administration. The gist of the method: as §1
The subject of experiment [6] is Mus musculus. Nature of the experiment: Antidepressant activity by determining the decreased exploratory activity in mice upon oral administration. The gist of the method:
(§2)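 Mice given test drug orally; 30 min later challenged with tetrabenazine (methanesulfonate) 32 mg/kg ip in 0.05 M KCl pH 2.0. Scored 1 h after test drug for exploratory activity and ptosis; ptosis antagonism = lid closure <50% in both eyes exactly 2 s after placing mouse facing observer. ED50 calculated by Thompson method.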

In experiment [7] the test system is Mus musculus. The experiment is described as follows: Antidepressant activity by determining the reversal of tetrabenazine-induced ptosis upon oral administration. An outline of the steps: as §2
The test system of experiment [8] is Mus musculus. The experiment is described as follows: Compound was tested for antidepressant activity by determining the decreased exploratory activity in mice upon oral administration. The gist of the method:
as §2

In experiment [9] the test system is Mus musculus. Nature of the experiment: Compound was tested for antidepressant activity by determining the reversal of tetrabenazine-induced ptosis upon oral administration; 26-122. The gist of the method:
as §2

The test system of experiment [10] is Mus musculus. The experiment is described as follows: Compound was tested for antidepressant activity by determining the decreased exploratory activity in mice upon oral administration; 39-238. An outline of the steps: as §2
For experiment [11], the system named is Mus musculus. Nature of the experiment: Compound was tested for antidepressant activity by determining the reversal of tetrabenazine-induced ptosis upon oral administration; 5.8-15.6. An outline of the steps:
as §2

In experiment [12] the test system is Mus musculus. Nature of the experiment: Compound was tested for antidepressant activity by determining the reversal of tetrabenazine-induced ptosis upon oral administration; 48-203. The gist of the method: as §2
The test system of experiment [13] is Mus musculus. The experiment is described as follows: compound was tested for antidepressant activity by determining the decreased exploratory activity in mice upon oral administration; […]. The gist of the method:
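Mice got the test drug, then 30 min later tetrabenazine (as methanesulfonate) 32 mg/kg ip, dissolved in 0.20 mL of 0.05 M KCl at pH 2.0. One hour after test drug (30 min after tetrabenazine), animals were scored for exploratory activity and ptosis. Reversal of the tetrabenazine-induced decrease in exploration was the read-out.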

Experiment [14] has as its system Mus musculus. Nature of the experiment: Compound was tested for antidepressant activity by determining the reversal of tetrabenazine-induced ptosis upon oral administration; 11-29. An outline of the steps: as §2
Experiment [15] relates to Mus musculus. The experiment is described as follows: Compound was tested for antidepressant activity by determining the decreased exploratory activity in mice upon oral administration; 20-36. An outline of the steps: as §2
Experiment [16] relates to Mus musculus. The experiment is described as follows: Compound was tested for antidepressant activity by determining the reversal of tetrabenazine-induced ptosis upon oral administration; 3.0-73. The gist of the method: as §2
Experiment [17] deals with Mus musculus. The experiment is described as follows: Compound was tested for antidepressant activity by determining the reversal of tetrabenazine-induced ptosis upon oral administration; 10-57. An outline of the steps: as §2
The subject of experiment [18] is Mus musculus. Nature of the experiment: Compound was tested for antidepressant activity by determining the decreased exploratory activity in mice upon oral administration; 22-53. An outline of the steps: as §2
In experiment [19] the test system is Mus musculus. The experiment is described as follows: Compound was tested for antidepressant activity by determining the decreased exploratory activity in mice upon oral administration; 0.4-1.1. An outline of the steps: as §2
The test system of experiment [20] is Mus musculus. The experiment is described as follows: Compound was tested for antidepressant activity by determining the reversal of tetrabenazine-induced ptosis upon oral administration; 0.17-0.37. The gist of the method: as §2

What is called ED50 is the midpoint of the dose-response relation. For `CC(=O)N1Cc2ccccc2/C(=N\CCN(C)C)c2ccccc21`, the ED50 in experiment [1] is over 324 mg/kg; in [2] it was over 324 mg/kg; in experiment [3], 200 mg/kg; in experiment [4] it was 100 mg/kg; in experiment [5], over 324 mg/kg; in experiment [6], over 125 mg/kg. Besides, in experiment [7], the ED50 is over 125 mg/kg.
Consider `CN(C)CCC=C1c2ccccc2COc2ccccc21` [DOXEPIN], for which the ED50 is 62 mg/kg in [1]; 232 mg/kg in experiment [2]; 56 mg/kg in [3]; 23 mg/kg in experiment [4]; over 324 mg/kg in [5]; 5.9 mg/kg in [7]. Also, the ED50 in [8] was determined as 27 mg/kg.
With `CN(C)CCCN=C(c1ccccc1)c1ccccc1`, the ED50 in experiment [1] is over 324 mg/kg; in experiment [2], 200 mg/kg; in experiment [3] it was over 324 mg/kg; in experiment [4], 60 mg/kg; in experiment [5], over 324 mg/kg; in [6], over 125 mg/kg. Further, in experiment [7], the ED50 is over 125 mg/kg.
Turning to `CN(C)CCCN=c1c2ccccc2oc2ccccc12`, the median effective dose (ED50) in [1] is over 324 mg/kg; in experiment [2], 300 mg/kg; in experiment [3] it was over 324 mg/kg; in [4], 60 mg/kg; in [5], over 324 mg/kg; in [6], over 125 mg/kg. Besides, the ED50 in experiment [7] is over 125 mg/kg.
As for `CN(C)CCN=C1c2ccccc2C(C)(C)c2ccccc21`, the ED50 in experiment [1] was over 324 mg/kg; in experiment [2], 200 mg/kg; in experiment [3], over 324 mg/kg; in experiment [4] it was 36 mg/kg; in [5], over 324 mg/kg; in experiment [6], over 125 mg/kg. Besides, in [7], the ED50 was over 125 mg/kg.
As for `CCNCCN=C1c2ccccc2CCc2ccccc21`, the ED50 is 60 mg/kg in [1]; 36 mg/kg in [2]; 20 mg/kg in [3]; 20 mg/kg in [4]; over 324 mg/kg in experiment [5]; over 125 mg/kg in experiment [6]. The ED50 in [7] was over 125 mg/kg.
On to `CN(C)CCN=C1c2ccccc2C2C(c3ccccc31)C2(Cl)Cl` (stereo not given), for which the median effective dose (ED50) was over 324 mg/kg in [1]; over 324 mg/kg in experiment [2]; over 324 mg/kg in experiment [3]; 200 mg/kg in experiment [4]; over 324 mg/kg in experiment [5]; over 125 mg/kg in experiment [6]. The ED50 in [7] is over 125 mg/kg.
As to `CN(C)CCC/N=C1\c2ccccc2CSc2ccccc21`, the median effective dose (ED50) in [1] was over 324 mg/kg; in experiment [2], 60 mg/kg; in experiment [3] it was 60 mg/kg; in experiment [4] it was 60 mg/kg; in [5], over 324 mg/kg; in [6], 81 mg/kg. Further, the ED50 in experiment [7] was over 81 mg/kg.
In the case of `CN(C)CCC/N=C1\c2ccccc2CN(C)c2ccccc21`, the ED50 in [9] was 56 mg/kg; in [1], over 324 mg/kg; in [2] it was 20 mg/kg; in [3], 100 mg/kg; in experiment [4], 200 mg/kg; in experiment [5] it was over 324 mg/kg. In experiment [10], this molecule showed an ED50 of 96 mg/kg.
As to `CN(C)CCN=C(c1ccccc1)c1ccccc1`, the ED50 in experiment [1] was over 200 mg/kg; in experiment [2] it was over 324 mg/kg; in [3], over 324 mg/kg; in [4], 36 mg/kg; in experiment [5], over 324 mg/kg; in experiment [6] it was over 81 mg/kg. Besides, the ED50 in experiment [7] was over 81 mg/kg.
`CN(C)CCN=C1c2ccccc2C2C(Cl)C2c2ccccc21` (stereo not given): the ED50 was over 324 mg/kg in [1]; over 324 mg/kg in experiment [2]; 200 mg/kg in experiment [3]; 200 mg/kg in experiment [4]; over 324 mg/kg in experiment [5]; over 125 mg/kg in experiment [6]. In addition, the ED50 in experiment [7] is over 125 mg/kg.
On to `CN(C)CCNC1c2ccccc2CCc2ccccc21`, for which the ED50 in experiment [1] was 60 mg/kg; in [2] it was 200 mg/kg; in [3], 20 mg/kg; in [4] it was 20 mg/kg; in experiment [5] it was over 324 mg/kg; in [7], over 125 mg/kg. The molecule further gave an ED50 in experiment [8] of over 125 mg/kg.
In the case of `c1ccc2c(c1)C(=NCCN1CCCC1)c1ccccc1C1CC21` (stereo not given), the ED50 in experiment [1] was 200 mg/kg; in experiment [2], 300 mg/kg; in experiment [3], 7 mg/kg; in experiment [4], 60 mg/kg; in experiment [5], over 324 mg/kg; in experiment [6] it was over 125 mg/kg. In experiment [7], the ED50 was over 125 mg/kg.
With `NCCCNC1c2ccccc2CCc2ccccc21`, the ED50 in experiment [1] is over 324 mg/kg; in [2], 200 mg/kg; in experiment [3] it was 60 mg/kg; in experiment [4] it was 60 mg/kg; in experiment [5], over 324 mg/kg; in experiment [7] it was over 125 mg/kg. The same molecule gave an ED50 in [8] of over 125 mg/kg.
Regarding `CN(C)CCC/N=C1\c2ccccc2CS(=O)(=O)c2ccccc21`, the ED50 was over 324 mg/kg in experiment [1]; 20 mg/kg in experiment [2]; 20 mg/kg in experiment [3]; 200 mg/kg in experiment [4]; over 324 mg/kg in experiment [5]; over 125 mg/kg in experiment [6]. For the same molecule, the ED50 in [7] was over 125 mg/kg.
Take `CN(C)CCCN=c1c2ccccc2ccc2ccccc12`: the ED50 in experiment [1] is over 324 mg/kg; in [3] it was 7 mg/kg; in experiment [4] it was 20 mg/kg; in experiment [11], 9.5 mg/kg; in [5] it was 36 mg/kg; in experiment [8] it was over 125 mg/kg.
With `CN(C)CCC/N=C1\c2ccccc2COc2ccccc21`, the ED50 in [1] was over 324 mg/kg; in experiment [2], 200 mg/kg; in [3], 20 mg/kg; in experiment [4] it was 20 mg/kg; in experiment [5] it was over 324 mg/kg; in experiment [6] it was over 125 mg/kg. Further, the ED50 in experiment [12] was found to be 99 mg/kg.
Turning to `NCCN=C1c2ccccc2CCc2ccccc21`, the ED50 in experiment [1] is 200 mg/kg; in experiment [2], 200 mg/kg; in [3], 200 mg/kg; in experiment [4], 100 mg/kg; in experiment [5], over 324 mg/kg; in experiment [13], 56 mg/kg. In addition, in [14], the ED50 worked out at 18 mg/kg.
Turning to `CCN(CC)CCN=C1c2ccccc2CCc2ccccc21`, the ED50 in experiment [1] was 200 mg/kg; in experiment [2] it was 60 mg/kg; in experiment [3], 36 mg/kg; in experiment [4] it was 20 mg/kg; in experiment [5] it was over 324 mg/kg; in [6], 36 mg/kg. Besides, the ED50 in [7] is over 125 mg/kg.
In the case of `CN(C)CCCN1c2ccccc2CCc2ccccc21` [IMIPRAMINE], the median effective dose (ED50) in [1] was 209 mg/kg; in [2], 305 mg/kg; in experiment [3], 198 mg/kg; in experiment [4], 62 mg/kg; in experiment [5], over 324 mg/kg; in experiment [7], 0.9 mg/kg. The ED50 in [8] came to 2.2 mg/kg.
As to `CN(C)CC/N=C1\c2ccccc2CSc2ccccc21`, the ED50 in experiment [1] is over 324 mg/kg; in experiment [2], 60 mg/kg; in [3], 20 mg/kg; in experiment [15], 27 mg/kg; in experiment [4], 20 mg/kg; in experiment [5], over 324 mg/kg. In experiment [16], the ED50 came out at 47 mg/kg.
As for `CN(C)CCCN=C1c2ccccc2CCc2ccccc21`, the median effective dose (ED50) is 24 mg/kg in [17]; over 324 mg/kg in [1]; 36 mg/kg in experiment [2]; 20 mg/kg in [3]; 60 mg/kg in experiment [4]; over 324 mg/kg in experiment [5]. In experiment [18], this molecule yielded an ED50 of 34 mg/kg.
For the molecule `CN(C)CCN=C1c2ccccc2C2CC2c2ccccc21` (stereo not given), the ED50 in experiment [1] is over 324 mg/kg; in experiment [2] it was over 324 mg/kg; in [3] it was 20 mg/kg; in experiment [19], 0.7 mg/kg; in [4] it was 20 mg/kg; in [5] it was 60 mg/kg. Further, the ED50 in [20] came to 0.25 mg/kg.
